Measured values taken from ChEMBL document CHEMBL1687917, “Increased bioavailability of tricin-amino acid derivatives via a prodrug approach” (J Med Chem, 2011).

Assays:
[1] = AUC (0 to 8 hrs) in Crl:CD (SD) rat at 100 mg/kg, po after 0.5 to 8 hrs; assay type: ADME, organism-based; set-up: time < 8 hr, dose 100 mg/kg, route oral; settings: plasma
Procedure, shortened: (§1)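 Male Crl:CD (SD) rats were given a single oral bolus of the prodrug by gavage at 100, 300 or 1000 mg kg^-1. Blood was drawn from the tail at 0, 0.5, 2, 4 and 8 h, and plasma was separated by centrifugation (6000 rpm, 10 min, 4 °C) and held at -25 °C for no more than 19 days. Released tricin was quantified. Two Cmax values were reported, with AUC over 0-8 h; means ± SEMs, n = 3.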

[2] = test system: Mus musculus; assay: Toxicity in Crlj:CD1 (ICR) mouse assessed as abnormal blood chemistry at 300 mg/kg/day, po for 14 days; assay type: organism-based; set-up: route oral; settings: in vivo, 336 h
[3] = AUC (0 to 8 hrs) in Crl:CD (SD) rat at 1000 mg/kg, po after 0.5 to 8 hrs; assay type: ADME, organism-based; set-up: time < 8 hr, dose 1000 mg/kg, route oral; settings: plasma; procedure, shortened: as §1
[4] = Cmax in Crl:CD (SD) rat at 1000 mg/kg, po after 0.5 to 8 hrs by RP-HPLC; assay type: ADME, organism-based; set-up: dose 1000 mg/kg, route oral; settings: in vivo; procedure, shortened: as §1
[5] = test system: Mus musculus; assay: Toxicity in Crlj:CD1 (ICR) mouse assessed as abnormal hematology at 300 mg/kg/day, po for 14 days; assay type: organism-based; set-up: route oral; settings: in vivo, 336 h
[6] = test system: Mus musculus; assay: Toxicity in Crlj:CD1 (ICR) mouse assessed as abnormal appearance at 300 mg/kg/day, po for 14 days; assay type: organism-based; set-up: route oral; settings: in vivo, 336 h
[7] = Cmax in Crl:CD (SD) rat at 300 mg/kg, po after 0.5 to 8 hrs by RP-HPLC; assay type: ADME, organism-based; set-up: dose 300 mg/kg, route oral; settings: in vivo; procedure, shortened: as §1
[8] = test system: Mus musculus; assay: Toxicity in Crlj:CD1 (ICR) mouse assessed as abnormal food consumption at 300 mg/kg/day, po for 14 days; assay type: organism-based; set-up: route oral; settings: in vivo, 336 h
[9] = Stability of the compound in MDCK cell lysate assessed as half life; assay type: ADME, cell-based, Canis lupus familiaris; settings: dog
Procedure, shortened: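 Whole-cell lysate was prepared from 1.33 × 10⁶ MDCK cells with lysis buffer, and prodrugs were incubated with it. Half-life was taken as the time to 50% release of parent drug through carbamate hydrolysis by endogenous enzymes; means ± SEMs, n = 3.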

[10] = test system: Mus musculus; assay: Toxicity in Crlj:CD1 (ICR) mouse assessed as abnormal autopsy test at 300 mg/kg/day, po for 14 days; assay type: organism-based; set-up: route oral; settings: in vivo, 336 h
[11] = test system: Mus musculus; assay: Toxicity in Crlj:CD1 (ICR) mouse assessed as abnormal body weight at 300 mg/kg/day, po for 14 days; assay type: organism-based; set-up: route oral; settings: in vivo, 336 h
[12] = AUC (0 to 8 hrs) in Crl:CD (SD) rat at 300 mg/kg, po after 0.5 to 8 hrs; assay type: ADME, organism-based; set-up: time < 8 hr, dose 300 mg/kg, route oral; settings: plasma; procedure, shortened: as §1
[13] = Cmax in Crl:CD (SD) rat at 100 mg/kg, po after 0.5 to 8 hrs by RP-HPLC; assay type: ADME, organism-based; set-up: dose 100 mg/kg, route oral; settings: in vivo; procedure, shortened: as §1
[14] = test system: Plasma; assay: Plasma concentration in Crl:CD (SD) rat at 1000 mg/kg, po after 0.5 to 4 hrs; assay type: ADME, organism-based; set-up: dose 1000 mg/kg, route oral; settings: in vivo
Procedure, shortened: (§2)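 Tricin was suspended in 1% aqueous methylcellulose (10 mL kg^-1), sonicated and given as a single gavage dose of 100, 300 or 1000 mg kg^-1 to male and female Crl:CD (SD) rats. Tail blood was taken at 0, 0.5, 2 and 4 h, and plasma tricin was quantified by RP-HPLC; means ± SEMs, n = 3.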

[15] = test system: Plasma; assay: Plasma concentration in Crl:CD (SD) rat at 300 mg/kg, po after 0.5 to 4 hrs; assay type: ADME, organism-based; set-up: dose 300 mg/kg, route oral; settings: in vivo; procedure, shortened: as §2
[16] = test system: Plasma; assay: Plasma concentration in Crl:CD (SD) rat at 100 mg/kg, po after 0.5 to 4 hrs; assay type: ADME, organism-based; set-up: dose 100 mg/kg, route oral; settings: in vivo; procedure, shortened: as §2

SMILES: COc1cc(-c2cc(=O)c3c(O)cc(O)cc3o2)cc(OC)c1OC(=O)N[C@@H](C)C(=O)N[C@@H](CCC(=O)O)C(=O)O
- AUC(0-t) at 8 h [1]: 10300 ng·h/mL
- Activity [2]: Non-toxic
- AUC(0-t) at 8 h [3]: 21500 ng·h/mL
- Cmax [4]: 2880 ng/mL
- Activity [5]: Non-toxic
- Activity [6]: Non-toxic
- Cmax [7]: 2870 ng/mL
- Activity [8]: Non-toxic
- half-life [9]: 2.75 h
- Activity [10]: Non-toxic
- Activity [11]: Non-toxic
- AUC(0-t) at 8 h [12]: 15100 ng·h/mL
- Cmax [13]: 692 ng/mL

SMILES: COc1cc(-c2cc(=O)c3c(O)cc(O)cc3o2)cc(OC)c1O [TRICIN]
- Cp [14]: < 60 ng/mL
- Cp [15]: < 60 ng/mL
- Cp [16]: < 60 ng/mL
